Compounds with a hit are over-represented: about 5.9% of the library has one in this group of screens.
Pf Dd2 growth – P. falciparum Dd2 growth inhibition; SYBR Green, 72 h; active compounds read low; activity change, % at 10 µM; 94,000 tested, 2.3% active; in the data active means activity change below about -80%; inconclusive means no clear call, values can overlap the other calls
T cruzi growth-1 – blocks T. cruzi growth in NIH3T3 culture. T. cruzi beta-gal in NIH3T3, GalScreen luminescence, 90 h. inhibition, % at 8.34 µM. 77,000 tested, 5.9% active;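 active means mean inhibition above about 93%, with at least 55% of replicates each passing it, limit read from the data, passing the limit was not always enough; inconclusive means only one of those two conditions holds; inactive means neither condition holds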
IDH1 R132H inh – inhibitors of human IDH1 R132H; O75874; 70,000 tested, 0.18% active; IDH1 R132H reductase, diaphorase/resazurin fluorescence, 60 min; inhibition, % at 10 µM; in the data active means inhibition above about 34%; inconclusive means no clear call, values can overlap the other calls; inactive means below about 11%;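 further: 0% = DMSO and 100% = no enzyme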
KDM4C inh – blocks human GASC-1 (KDM4C) demethylase activity | Q9H3R0 | GST-KDM4C 2-372, H3K9me3 peptide, LANCE TR-FRET | inhibition, % at 12.5 µM | 96,000 tested, 0.15% active;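 active means mean replicate inhibition above about 25%, with at least 55% of replicates also reaching it, limit read from the data, passing the limit was not always enough; inconclusive means only one of those two conditions met; inactive means neither condition met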
Target sequence (Q9H3R0 2-372 limits assumed): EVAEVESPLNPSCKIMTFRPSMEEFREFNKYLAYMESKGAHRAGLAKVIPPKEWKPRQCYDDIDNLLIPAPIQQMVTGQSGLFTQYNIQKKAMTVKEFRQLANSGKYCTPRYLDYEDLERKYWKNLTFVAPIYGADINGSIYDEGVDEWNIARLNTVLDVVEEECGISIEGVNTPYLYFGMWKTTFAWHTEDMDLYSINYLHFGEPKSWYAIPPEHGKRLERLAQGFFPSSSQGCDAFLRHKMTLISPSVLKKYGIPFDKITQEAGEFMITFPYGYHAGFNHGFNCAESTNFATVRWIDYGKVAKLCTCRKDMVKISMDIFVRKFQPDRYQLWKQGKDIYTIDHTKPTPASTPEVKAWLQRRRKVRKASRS
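reagent = H3K9me3 peptide substrate, Fe(II), 2-oxoglutarate | system = GST-tagged GASC-1 (JMJD2C) catalytic fragment, aa 2-372 | amount = enzyme final amount 10 nM | read-out = Fall in 671/618 emission ratio as inhibition | medium = HEPES buffer, pH 7.5, plus ascorbate | schedule = 30 min reaction, 60 min detection, RT | measured by = LANCE TR-FRET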
T cruzi growth-2 – blocks T. cruzi growth in NIH3T3 host cells | inhibition, % at 8.35 µM | shares compounds with T cruzi growth-1 | AID 651739 | 5,600 tested, 72% active | T. cruzi beta-gal in NIH3T3, GalScreen luminescence, 90 h;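 active means mean replicate inhibition above about 95% and at least 55% of replicates individually reaching it, limit read from the data; inconclusive means only one of the two criteria is met; inactive means neither criterion is met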
T cruzi growth-3 – inhibitors of T. cruzi proliferation; inhibition, % at 2.09 µM; 5,600 tested, 21% active; shares compounds with T cruzi growth-1; T. cruzi beta-gal in NIH3T3, GalScreen luminescence, 90 h;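 active means mean inhibition above about 95%, with at least 55% of replicates also reaching it, limit read from the data; inconclusive means meets just one of the two conditions; inactive means meets neither condition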;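 further: plate controls were neutral control median for no effect and positive control median for full effect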
NIH3T3 tox – NIH/3T3 (mouse) viability loss; NIH/3T3 viability, CellTiter-Glo ATP luminescence, 90 h; 5,600 tested, 14% active; cytotoxicity (signal decrease), % at 8.35 µM; shares compounds with T cruzi growth-1;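 active means mean signal decrease across replicates above about 35% based on untreated-well scatter, with enough replicates individually passing, limit read from the data; inconclusive means no rule stated though some were filed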;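 further: 0% = median of neutral control wells and 100% = median of positive control wells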
3T3 cytotox 2 – kills mouse NIH/3T3 fibroblasts | AID 651744 | inhibition, % at 24.9 µM | shares compounds with T cruzi growth-1 | 5,600 tested, 56% active | NIH/3T3 viability, CellTiter-Glo ATP luminescence, 90 h;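 active means mean loss of cell viability signal at or above a set limit, and enough replicates individually reaching it; inconclusive means meets only the mean limit or only the replicate share; inactive means meets neither condition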;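 further: 0% = median of neutral control wells and 100% = median of positive control wells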
Active calls of the source: *; ? = inconclusive; . = no result shown.

SMILES | Pf Dd2 growth | T cruzi growth-1 | IDH1 R132H inh | KDM4C inh | T cruzi growth-2 | T cruzi growth-3 | NIH3T3 tox | 3T3 cytotox 2
O=C(C[C@@H]1CC[C@@H]2[C@H](COC[C@H](O)CN2CCC(F)(F)F)O1)NCC1CCCCC1 | 3.9 | 116.8* | . | 2.3 | 8.5 | 12.8 | -11.1 | -20.0
CCCC#Cc1cnc2c(c1)C(=O)N([C@@H](C)CO)C[C@@H](C)[C@@H](CN(C)S(=O)(=O)c1cccc(OC)c1)O2 | 17.8 | 88.3 | . | -1.1 | . | . | . | .
C[C@H]1CCCCO[C@H](CN(C)S(=O)(=O)c2ccc(Cl)cc2)[C@@H](C)CN([C@@H](C)CO)C(=O)c2cc(NC(=O)CCC(F)(F)F)ccc2O1 | -72.5 | 105.5* | 4.1 | -1.8 | 102.8* | 70.4 | -0.1 | 18.6
C[C@H](CO)N1C[C@H](C)[C@H](CN(C)Cc2cccnc2)Oc2ncc(-c3ccccc3)cc2C1=O | 33.4 | 7.0 | -0.3 | 1.9 | . | . | . | .
C[C@H]1CCCCO[C@@H](CN(C)C(=O)Nc2ccccc2)[C@@H](C)CN([C@@H](C)CO)C(=O)c2cc(NC(=O)Nc3ccc4c(c3)OCO4)ccc2O1 | 0.7 | 122.7* | 0.5 | 0.7 | 113.4* | 59.5 | 8.0 | -2.5
O=C(c1ccc(F)cc1)N1CCCCN2[C@H](C1)[C@@H](c1ccc(/C=C/c3ccccc3)cc1)[C@@H]2CO | -18.0 | 98.8* | . | -0.7 | 108.9* | 78.7 | 33.1 | 31.7*
CCC(=O)N[C@H]1CC[C@@H](CC(=O)NCc2ccccc2OC)O[C@@H]1CO | 0.1 | -39.6 | 0.0 | -0.2 | . | . | . | .
COc1ccc(S(=O)(=O)N(C)C[C@H]2OCCCC[C@H](C)Oc3ccc(NS(=O)(=O)c4ccc(C)cc4)cc3C(=O)N([C@H](C)CO)C[C@@H]2C)cc1 | -47.2 | ? | -1.2 | -0.6 | 109.6* | 65.8 | 1.4 | -31.1
COc1cccc(S(=O)(=O)N(C)C[C@@H]2Oc3cc(C#CCC(C)C)ccc3S(=O)(=O)N([C@@H](C)CO)C[C@@H]2C)c1 | -71.7 | ? | 0.0 | 0.3 | ? | 111.6* | 4.7 | 9.1
CO[C@@H]1CN(C)C(=O)c2ccc(NC(=O)Nc3ccccc3)cc2OC[C@H](C)N(C(=O)CN(C)C)C[C@H]1C | -59.9 | 1.6 | 0.3 | -0.8 | . | . | . | .
C[C@H]1CN([C@@H](C)CO)S(=O)(=O)c2ccc(C#CCC3CCCC3)cc2O[C@H]1CN(C)C | -60.4 | -19.8 | -0.4 | . | . | . | . | .
COc1ccc(CN(C)C[C@@H]2OCCCC[C@H](C)Oc3ccc(NC(=O)Nc4ccc(F)cc4)cc3C(=O)N([C@@H](C)CO)C[C@@H]2C)cc1 | ? | 73.2 | . | 0.6 | . | . | . | .
O=C1N[C@H](c2ccccc2)COCc2cn(nn2)CC[C@H]1Cc1ccccc1 | . | . | . | -1.6 | . | . | . | .
C[C@H](CO)N1C[C@H](C)[C@H](CN(C)S(C)(=O)=O)Oc2cc(C#CC3CCCC3)ccc2S1(=O)=O | 3.5 | ? | . | 5.4 | 100.4* | 35.3 | 27.4 | 65.8*
C[C@@H]1CN([C@@H](C)CO)C(=O)c2cc(NC(=O)Nc3cccc4ccccc34)ccc2O[C@H]1CN(C)Cc1ccc(C(F)(F)F)cc1 | 8.7 | 96.4* | . | -0.5 | 106.2* | 77.5 | 21.1 | 21.0
C[C@H](CO)N1C[C@H](C)[C@@H](CN(C)S(=O)(=O)c2ccc(Cl)cc2)OCc2ccccc2-c2ccccc2C1=O | -38.9 | 94.5 | -0.2 | 0.4 | . | . | . | .
O=C(C1CCCC1)N1CCCCN2[C@@H](CO)[C@@H](c3ccc(-c4ccncc4)cc3)[C@@H]2C1 | 11.6 | 48.6 | . | . | . | . | . | .
C[C@@H]1CN([C@H](C)CO)C(=O)c2cccc(NC(=O)NC3CCCCC3)c2O[C@H]1CN(C)C(=O)Nc1ccc(C(F)(F)F)cc1 | -33.5 | 22.8 | 2.1 | -1.7 | . | . | . | .
O=S(=O)(c1ccc(F)cc1)N1CC[C@@H]2[C@H]1c1cc(-c3ccccc3F)ccc1N[C@@H]2CO | 2.6 | 38.7 | . | -0.3 | . | . | . | .
